In experiment [1] the target is T1, Gamma-aminobutyric acid receptor subunit alpha-4/beta-1/delta (Homo sapiens, UniProt O14764+P18505+P48169). Description: Antagonist activity at recombinant human alpha4beta1delta GABAA receptor expressed in HEK293 Flp-In cells by FMP assay. In kind it is cell-based, Flp-In-293. Summed up: (§1)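 HEK293 Flp-In cells stably expressing human δ subunit, transiently transfected with human α and β subunits (1:1) to form αβδ receptors. Read-out is the FLIPR membrane potential dye ΔRFU, baseline to peak/plateau, with GABA EC80 as agonist. Four-parameter fit of concentration–inhibition curves gives IC50, from at least three independent experiments.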
T1 sequence (P48169 whole entry): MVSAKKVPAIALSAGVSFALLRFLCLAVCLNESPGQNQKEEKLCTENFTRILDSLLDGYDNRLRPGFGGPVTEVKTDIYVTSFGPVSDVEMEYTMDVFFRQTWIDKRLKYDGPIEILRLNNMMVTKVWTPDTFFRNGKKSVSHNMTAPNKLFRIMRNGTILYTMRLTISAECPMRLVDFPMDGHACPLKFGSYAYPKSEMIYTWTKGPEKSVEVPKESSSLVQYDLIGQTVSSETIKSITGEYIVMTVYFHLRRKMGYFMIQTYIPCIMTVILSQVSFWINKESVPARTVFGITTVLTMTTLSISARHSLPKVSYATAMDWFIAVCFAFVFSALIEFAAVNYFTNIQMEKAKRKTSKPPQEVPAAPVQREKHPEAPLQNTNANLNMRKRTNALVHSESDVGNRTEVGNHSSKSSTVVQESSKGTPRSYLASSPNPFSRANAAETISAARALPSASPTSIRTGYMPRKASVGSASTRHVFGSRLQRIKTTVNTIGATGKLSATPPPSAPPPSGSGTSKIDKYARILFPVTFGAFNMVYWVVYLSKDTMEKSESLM
T1 sequence (O14764 whole entry): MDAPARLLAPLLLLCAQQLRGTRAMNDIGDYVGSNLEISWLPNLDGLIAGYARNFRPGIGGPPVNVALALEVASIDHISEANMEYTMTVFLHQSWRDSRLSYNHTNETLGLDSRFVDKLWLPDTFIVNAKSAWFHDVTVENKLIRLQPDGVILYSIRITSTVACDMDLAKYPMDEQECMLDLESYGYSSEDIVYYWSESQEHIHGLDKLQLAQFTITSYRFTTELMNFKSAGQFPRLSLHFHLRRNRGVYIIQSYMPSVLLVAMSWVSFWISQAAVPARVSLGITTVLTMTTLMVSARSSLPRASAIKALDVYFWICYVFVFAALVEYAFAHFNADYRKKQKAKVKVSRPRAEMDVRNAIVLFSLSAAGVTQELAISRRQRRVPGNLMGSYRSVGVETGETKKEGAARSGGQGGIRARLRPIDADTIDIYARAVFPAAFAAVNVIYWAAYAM
T1 sequence (P18505 whole entry): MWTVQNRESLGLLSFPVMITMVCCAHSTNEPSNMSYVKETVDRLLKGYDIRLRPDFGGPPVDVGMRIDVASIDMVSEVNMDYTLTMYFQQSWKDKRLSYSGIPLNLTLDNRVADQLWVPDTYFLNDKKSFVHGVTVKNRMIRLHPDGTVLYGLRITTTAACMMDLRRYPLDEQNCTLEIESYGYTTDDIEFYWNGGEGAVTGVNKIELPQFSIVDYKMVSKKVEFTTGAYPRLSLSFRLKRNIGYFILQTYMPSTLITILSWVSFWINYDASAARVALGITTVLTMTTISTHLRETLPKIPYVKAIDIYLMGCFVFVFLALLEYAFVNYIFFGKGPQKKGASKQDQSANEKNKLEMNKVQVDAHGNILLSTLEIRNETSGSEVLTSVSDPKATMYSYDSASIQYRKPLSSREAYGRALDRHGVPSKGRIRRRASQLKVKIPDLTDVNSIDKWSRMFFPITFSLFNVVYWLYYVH

A short description of experiment [2]: Antagonist activity at recombinant human alpha6beta2delta GABAA receptor expressed in HEK293 Flp-In cells by FMP assay. The class given is cell-based, Flp-In-293. Summed up: as §1
The target of experiment [3] is T2, GABA-A receptor; alpha-1/beta-2/gamma-2 (Homo sapiens, UniProt P14867+P18507+P47870).
T2 sequence (P14867 whole entry): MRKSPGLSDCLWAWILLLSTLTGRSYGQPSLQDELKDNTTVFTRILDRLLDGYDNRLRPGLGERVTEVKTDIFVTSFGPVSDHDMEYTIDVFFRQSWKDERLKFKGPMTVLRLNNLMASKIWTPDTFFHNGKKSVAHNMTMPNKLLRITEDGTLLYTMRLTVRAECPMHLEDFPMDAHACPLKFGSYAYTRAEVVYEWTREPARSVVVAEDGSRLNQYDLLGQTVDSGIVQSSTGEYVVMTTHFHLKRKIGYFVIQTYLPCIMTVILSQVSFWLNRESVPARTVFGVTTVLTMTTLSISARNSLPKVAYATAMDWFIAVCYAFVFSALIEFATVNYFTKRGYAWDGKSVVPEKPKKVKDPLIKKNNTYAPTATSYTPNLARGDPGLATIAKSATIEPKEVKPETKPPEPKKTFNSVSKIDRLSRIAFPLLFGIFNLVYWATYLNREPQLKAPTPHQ
T2 sequence (P47870 whole entry): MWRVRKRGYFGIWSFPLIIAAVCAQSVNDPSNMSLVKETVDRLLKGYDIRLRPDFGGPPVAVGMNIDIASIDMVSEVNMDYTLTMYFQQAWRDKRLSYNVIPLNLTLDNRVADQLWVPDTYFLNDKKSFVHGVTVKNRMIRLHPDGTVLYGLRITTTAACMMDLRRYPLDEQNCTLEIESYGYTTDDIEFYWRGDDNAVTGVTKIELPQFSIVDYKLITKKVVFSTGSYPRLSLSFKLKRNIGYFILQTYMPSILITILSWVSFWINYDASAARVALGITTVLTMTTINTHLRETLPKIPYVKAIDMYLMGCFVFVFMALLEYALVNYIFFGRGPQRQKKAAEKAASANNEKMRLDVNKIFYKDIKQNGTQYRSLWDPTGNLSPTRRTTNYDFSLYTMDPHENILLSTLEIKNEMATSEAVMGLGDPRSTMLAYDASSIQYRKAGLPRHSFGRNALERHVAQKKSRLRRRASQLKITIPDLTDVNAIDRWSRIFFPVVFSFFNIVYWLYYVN
T2 sequence (P18507 whole entry): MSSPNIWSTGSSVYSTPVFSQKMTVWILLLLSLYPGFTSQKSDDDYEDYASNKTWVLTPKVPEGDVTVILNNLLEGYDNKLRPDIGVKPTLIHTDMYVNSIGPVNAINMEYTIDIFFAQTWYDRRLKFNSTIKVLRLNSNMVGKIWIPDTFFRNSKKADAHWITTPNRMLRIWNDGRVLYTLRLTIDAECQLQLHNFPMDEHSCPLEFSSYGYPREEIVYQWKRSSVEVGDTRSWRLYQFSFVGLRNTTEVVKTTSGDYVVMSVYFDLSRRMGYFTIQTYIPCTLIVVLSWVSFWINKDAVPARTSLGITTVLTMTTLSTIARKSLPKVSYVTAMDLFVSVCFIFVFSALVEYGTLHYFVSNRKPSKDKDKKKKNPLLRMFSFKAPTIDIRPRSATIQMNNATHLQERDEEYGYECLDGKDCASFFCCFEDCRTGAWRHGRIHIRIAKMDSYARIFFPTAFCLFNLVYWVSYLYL
Description: Antagonist activity at human alpha1beta2gamma2 GABAA receptor expressed in HEK by FMP assay. The class given is cell-based. Summed up:
(§2)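 Human αβγ2 receptors in HEK293 cells: α1β2γ2 stably expressed, other αβγ2 subtypes transiently transfected into HEK293 Flp-In background cells (α:β:γ 1:1:2). FLIPR membrane potential assay with ΔRFU baseline to peak/plateau and GABA EC80 as agonist. IC50 from a four-parameter fit, at least three independent experiments.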

Experiment [4] deals with T1, Gamma-aminobutyric acid receptor subunit alpha-4/beta-1/delta. The experiment in a line: Antagonist activity at human alpha4beta1delta GABAA receptor expressed in HEK293 Flp-In cells by FMP assay. The class given is cell-based, Flp-In-293. Summed up:
as §1

Experiment [5] deals with T2, GABA-A receptor; alpha-1/beta-2/gamma-2. The experiment in a line: Antagonist activity at human alpha1beta2gamma2 GABAA receptor expressed in HEK293 cells by FMP assay. The class given is cell-based. Summed up: as §2
Experiment [6] concerns the target T3, GABA A receptor alpha-3/beta-2/gamma-2 (Homo sapiens, UniProt P18507+P34903+P47870).
T3 sequence (P47870 whole entry): T2 sequence (P47870 whole entry)
T3 sequence (P18507 whole entry): T2 sequence (P18507 whole entry)
T3 sequence (P34903 whole entry): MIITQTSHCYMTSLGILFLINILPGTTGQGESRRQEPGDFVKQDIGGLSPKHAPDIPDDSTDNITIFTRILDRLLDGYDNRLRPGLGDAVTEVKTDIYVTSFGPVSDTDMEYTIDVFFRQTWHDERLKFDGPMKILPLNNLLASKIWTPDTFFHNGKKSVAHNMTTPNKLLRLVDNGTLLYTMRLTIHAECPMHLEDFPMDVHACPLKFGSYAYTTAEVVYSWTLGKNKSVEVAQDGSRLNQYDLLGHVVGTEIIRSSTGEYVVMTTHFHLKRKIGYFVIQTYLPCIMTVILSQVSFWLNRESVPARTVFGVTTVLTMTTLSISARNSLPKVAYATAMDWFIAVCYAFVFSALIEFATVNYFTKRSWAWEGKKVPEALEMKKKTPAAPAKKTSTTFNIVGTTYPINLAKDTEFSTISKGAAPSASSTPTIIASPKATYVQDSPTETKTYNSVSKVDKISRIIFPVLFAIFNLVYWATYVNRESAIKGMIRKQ
The experiment in a line: Antagonist activity at human alpha3beta2gamma2 GABAA receptor expressed in HEK293 cells by FMP assay. In kind it is cell-based. Summed up: as §2

The subject of experiment [7] is GABAA receptor α4β2δ (human). The experiment in a line: Antagonist activity at human alpha4beta2delta GABAA receptor expressed in HEK293 Flp-In cells by FMP assay.
The mark [8] stands for this setting: Homo sapiens, Flp-In-293, read-out: pIC50 (converted).

In the case of `O=C(Nc1cccc(C(=O)N2CCC3(CCNCC3)CC2)c1)c1cccs1`, the IC50 in experiment [1] is 88 nM; in experiment [1] (read-out: pIC50 (converted)) it was 87.1 nM; in experiment [2] (setting [8]), 331 nM; in experiment [2] (flp-in-293), 330 nM; in experiment [3], 790 nM; in experiment [3] (read-out: pIC50 (converted)), 794 nM.

On to `CC(=O)Nc1cccc(C(=O)N2CCC3(CCNCC3)CC2)c1`, for which the IC50 was 1030 nM in experiment [1]; 1020 nM in experiment [1] (read-out: pIC50 (converted)); 4170 nM in experiment [2] (setting [8]); 4130 nM in experiment [2] (flp-in-293); 4960 nM in experiment [3]; 5010 nM in experiment [3] (read-out: pIC50 (converted)).

For the compound `Cc1ccc(C(=O)N2CCC3(CCNCC3)CC2)cc1`, the IC50 in experiment [4] is 1280 nM; in experiment [4] (read-out: pIC50 (converted)) it was 1260 nM; in experiment [5] it was 10000 nM; in experiment [5] (read-out: pIC50 (converted)), 10000 nM; in experiment [6], 3570 nM; in experiment [6] (read-out: pIC50 (converted)), 3240 nM. In addition, the values for the IC50 in experiment [7] (setting [8]) and in experiment [7] (flp-in-293) were 2140 nM and 2150 nM, respectively.

As to `Cc1cccc(C(=O)N2CCC3(CCNCC3)CC2)c1`, the IC50 was 195 nM in experiment [4]; 182 nM in experiment [4] (read-out: pIC50 (converted)); 2180 nM in experiment [5]; 2190 nM in experiment [5] (read-out: pIC50 (converted)); 560 nM in experiment [6]; 501 nM in experiment [6] (read-out: pIC50 (converted)). The figures for the IC50 in experiment [7] (setting [8]) and in experiment [7] (flp-in-293) were 251 nM and 250 nM, respectively.

The values above are taken from ChEMBL document CHEMBL5096209, “Structure-Activity Studies of 3,9-Diazaspiro[5.5]undecane-Based γ-Aminobutyric Acid Type A Receptor Antagonists with Immunomodulatory Effect” (J Med Chem, 2021).
